In ChEMBL document CHEMBL3526015, “Metabolism of the c-Fos/activator protein-1 inhibitor T-5224 by multiple human UDP-glucuronosyltransferase isoforms” (Drug Metab Dispos, 2011):

Test: Drug metabolism in human intestinal microsomes assessed as Vmax/Km ratio for T-5224 acyl O-glucuronide formation per mg protein after 10 to 60 mins by HPLC method
Assay type: ADME, Intestine, Microsome
Method in brief: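 Pooled liver microsomes (0.5 mg/mL) were incubated 10 min. Pooled intestinal microsomes (0.25 mg/mL) ran 10 min at T-5224 10–50 μM and 20 min at 1–5 μM. Buffer was 50 mM Tris-HCl pH 7.5 with 8 mM MgCl2, alamethicin and 2 mM UDPGA, at 37°C, in triplicate. Glucuronides G2/G3 were read by HPLC at 290 nm and fitted for Vmax/Km.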

Vmax/Km: 40.9 µL/min
SMILES: O=C(O)CCc1cc(C(=O)c2ccc(OC3CCCC3)cc2O)ccc1OCc1ccc2c(O)noc2c1
